One test deals with CHO. Nature of the test: Cytotoxicity against CHO cells. It counts as cell-based. To be noted: Cricetulus griseus.
Test [1] deals with LAD2. Nature of the test: Inhibition of human LAD2 cells degranulation preincubated for 30 mins before streptavidin stimulation measured after 30 mins by measuring beta-hexosaminidase activity. It counts as functional, cell-based. The essentials:
(§1)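 LAD2 mast cells sensitized overnight at 37 °C, 5% CO2 with 100 ng/ml biotin-IgE in StemPro-34 growth medium with 2 mM glutamine and 100 ng/ml SCF. They were washed into release buffer, plated at 10,000 cells/well, given drug for 30 min, then 125 ng/ml streptavidin for 30 min. Supernatant and freeze-thaw lysate were incubated 90 min at 37 °C with 1 mM p-nitrophenyl-N-acetyl-D-glucosamide, citrate pH 4.5.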

In test [2] the target is Tyrosine-protein kinase HCK (Homo sapiens) (UniProt P08631). Nature of the test: Inhibition of human Hck at 1 uM.
For test [3], the target named is Vascular endothelial growth factor receptor 1 (Homo sapiens) (UniProt P17948). Nature of the test: Inhibition of human Flt1 at 1 uM.
The target in test [4] is Focal adhesion kinase 1 (Homo sapiens) (UniProt Q05397). The test can be described thus: Inhibition of human FAK at 1 uM.
The target in test [5] is Receptor-type tyrosine-protein kinase FLT3 (Homo sapiens) (UniProt P36888). Nature of the test: Inhibition of human Flt3 at 1 uM.
Test [6] has as its target Protein-tyrosine kinase 2-beta (Homo sapiens) (UniProt Q14289). Nature of the test: Inhibition of human Pyk2 at 1 uM.
Test [7] has as its target Tyrosine-protein kinase BTK (Homo sapiens) (UniProt Q06187). Nature of the test: Inhibition of human BTK at 1 uM.
In test [8] the target is Glycogen synthase kinase-3 beta (Homo sapiens) (UniProt P49841). The test can be described thus: Inhibition of human GSK3beta at 1 uM.
The target of test [9] is Protein kinase C gamma type (Homo sapiens) (UniProt P05129). The test can be described thus: Inhibition of human PKCgamma at 1 uM.
The target in test [10] is Calcium/calmodulin-dependent protein kinase type II subunit delta (Homo sapiens) (UniProt Q13557). Nature of the test: Inhibition of human CaMK2delta at 1 uM.
The target of test [11] is Tyrosine-protein kinase ZAP-70 (Homo sapiens) (UniProt P43403). The test can be described thus: Inhibition of human ZAP70 at 1 uM.
The target of test [12] is Mitogen-activated protein kinase 10 (Homo sapiens) (UniProt P53779). Nature of the test: Inhibition of human JNK3 at 1 uM.
Test [13] concerns the target Tyrosine-protein kinase receptor UFO (Homo sapiens) (UniProt P30530). The test can be described thus: Inhibition of human Axl at 1 uM.
Test [14] deals with Proto-oncogene tyrosine-protein kinase receptor Ret (Homo sapiens) (UniProt P07949). Nature of the test: Inhibition of human Ret at 1 uM.
Test [15] deals with Casein kinase I isoform delta (Homo sapiens) (UniProt P48730). The test can be described thus: Inhibition of human CK1delta at 1 uM.
Test [16] addresses Tyrosine-protein kinase Fyn (Homo sapiens) (UniProt P06241). The test can be described thus: Inhibition of human Fyn at 1 uM.
Test [17] deals with Dual specificity mitogen-activated protein kinase kinase 6 (Homo sapiens) (UniProt P52564). Nature of the test: Inhibition of human MKK6 at 1 uM.
Test [18] addresses Protein kinase C beta type (Homo sapiens) (UniProt P05771). Nature of the test: Inhibition of human PKCbeta2 at 1 uM.
The target of test [19] is Inhibitor of nuclear factor kappa-B kinase subunit beta (Homo sapiens) (UniProt O14920). The test can be described thus: Inhibition of human IKKbeta at 1 uM.
Test [20] deals with Protein kinase C epsilon type (Homo sapiens) (UniProt Q02156). Nature of the test: Inhibition of human PKCepsilon at 1 uM.
In test [21] the target is 3-phosphoinositide-dependent protein kinase 1 (PDPK1) (Homo sapiens) (UniProt O15530). The test can be described thus: Inhibition of human PDK1 at 1 uM.
The target of test [22] is Tyrosine-protein kinase Lyn (Homo sapiens) (UniProt P07948). The test can be described thus: Inhibition of human Lyn at 1 uM.
Test [23] addresses Tyrosine-protein kinase Fgr (Homo sapiens) (UniProt P09769). The test can be described thus: Inhibition of human Fgr at 1 uM.
Test [24] has as its target Serine/threonine-protein kinase pim-1 (Homo sapiens) (UniProt P11309). Nature of the test: Inhibition of human Pim-1 at 1 uM.
Test [25] has as its target Fibroblast growth factor receptor 3 (Homo sapiens) (UniProt P22607). Nature of the test: Inhibition of human FGFR3 at 1 uM.
In test [26] the target is MAP kinase-activated protein kinase 5 (Homo sapiens) (UniProt Q8IW41). The test can be described thus: Inhibition of human PRAK at 1 uM.
In test [27] the target is Cyclin-dependent kinase 1/cyclin B1 (Homo sapiens) (UniProt P06493+P14635). The test can be described thus: Inhibition of human CDK1/cyclinB at 1 uM. It counts as protein-complex assay.
Test [28] concerns the target Proto-oncogene tyrosine-protein kinase Src (Homo sapiens) (UniProt P12931). Nature of the test: Inhibition of human cSRC at 1 uM.
For test [29], the target named is Tyrosine-protein kinase ITK/TSK (Homo sapiens) (UniProt Q08881). Nature of the test: Inhibition of human Itk at 1 uM.
In test [30] the target is Mitogen-activated protein kinase kinase kinase 7 (Homo sapiens) (UniProt O43318). The test can be described thus: Inhibition of human TAK1 at 1 uM.
The target in test [31] is High affinity nerve growth factor receptor (Homo sapiens) (UniProt P04629). Nature of the test: Inhibition of human TrkA at 1 uM.
Test [32] has as its target ALK tyrosine kinase receptor (Homo sapiens) (UniProt Q9UM73). The test can be described thus: Inhibition of human Alk at 1 uM.
Test [33] addresses Rho-associated protein kinase 2 (Homo sapiens) (UniProt O75116). Nature of the test: Inhibition of human ROCK2 at 1 uM.
Test [34] addresses Serine/threonine-protein kinase Chk1 (Homo sapiens) (UniProt O14757). The test can be described thus: Inhibition of human CHK1 at 1 uM.
In test [35] the target is Macrophage colony-stimulating factor 1 receptor (Homo sapiens) (UniProt P07333). Nature of the test: Inhibition of human Fms at 1 uM.
Test [36] deals with Tyrosine-protein kinase Lck (Homo sapiens) (UniProt P06239). Nature of the test: Inhibition of human Lck at 1 uM.
Test [37] concerns the target Glycogen synthase kinase-3 alpha (Homo sapiens) (UniProt P49840). The test can be described thus: Inhibition of human GSK3alpha at 1 uM.
Test [38] addresses Aurora kinase A (Homo sapiens) (UniProt O14965). The test can be described thus: Inhibition of human Aurora-A at 1 uM.
Test [39] has as its target Tyrosine-protein kinase Yes (Homo sapiens) (UniProt P07947). The test can be described thus: Inhibition of human Yes at 1 uM.
In test [40] the target is Hepatocyte growth factor receptor (Homo sapiens) (UniProt P08581). Nature of the test: Inhibition of human Met at 1 uM.
The target in test [41] is Ribosomal protein S6 kinase alpha-6 (Homo sapiens) (UniProt Q9UK32). The test can be described thus: Inhibition of human Rsk4 at 1 uM.
The subject of test [42] is LAD2. Nature of the test: Inhibition of human LAD2 cells degranulation at 1 uM preincubated for 30 mins before streptavidin stimulation measured after 30 mins by measuring beta-hexosaminidase activity. Format: functional. The essentials: as §1

Chain of Glycogen synthase kinase-3 alpha (Homo sapiens) (P49840 2-483 limits assumed): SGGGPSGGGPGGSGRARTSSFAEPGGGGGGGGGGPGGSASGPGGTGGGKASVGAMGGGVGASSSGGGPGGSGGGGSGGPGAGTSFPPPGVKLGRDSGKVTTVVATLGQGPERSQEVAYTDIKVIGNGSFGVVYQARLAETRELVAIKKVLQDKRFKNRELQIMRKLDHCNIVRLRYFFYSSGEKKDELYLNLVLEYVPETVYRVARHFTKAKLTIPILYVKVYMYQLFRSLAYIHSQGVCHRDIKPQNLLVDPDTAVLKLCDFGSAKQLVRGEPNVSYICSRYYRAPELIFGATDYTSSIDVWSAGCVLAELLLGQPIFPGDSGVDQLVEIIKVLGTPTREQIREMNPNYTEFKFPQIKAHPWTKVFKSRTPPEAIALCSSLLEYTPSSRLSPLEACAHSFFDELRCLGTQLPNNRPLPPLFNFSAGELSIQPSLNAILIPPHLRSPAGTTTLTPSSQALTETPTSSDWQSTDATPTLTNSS
Chain of Serine/threonine-protein kinase Chk1 (Homo sapiens) (O14757 whole entry): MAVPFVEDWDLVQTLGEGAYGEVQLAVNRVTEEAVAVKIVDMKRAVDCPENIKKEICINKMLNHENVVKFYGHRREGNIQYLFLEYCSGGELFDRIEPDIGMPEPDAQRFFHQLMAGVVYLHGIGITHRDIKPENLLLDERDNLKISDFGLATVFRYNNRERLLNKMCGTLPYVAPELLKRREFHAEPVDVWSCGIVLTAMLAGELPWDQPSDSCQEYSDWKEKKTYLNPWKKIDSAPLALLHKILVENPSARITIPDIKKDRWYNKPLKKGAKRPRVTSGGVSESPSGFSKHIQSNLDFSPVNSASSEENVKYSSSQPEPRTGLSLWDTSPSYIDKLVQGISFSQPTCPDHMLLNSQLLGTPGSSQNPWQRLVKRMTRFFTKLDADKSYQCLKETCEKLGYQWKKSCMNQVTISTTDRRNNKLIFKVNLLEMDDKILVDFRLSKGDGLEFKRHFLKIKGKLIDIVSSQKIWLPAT
Chain of Rho-associated protein kinase 2 (Homo sapiens) (O75116 whole entry, looked up): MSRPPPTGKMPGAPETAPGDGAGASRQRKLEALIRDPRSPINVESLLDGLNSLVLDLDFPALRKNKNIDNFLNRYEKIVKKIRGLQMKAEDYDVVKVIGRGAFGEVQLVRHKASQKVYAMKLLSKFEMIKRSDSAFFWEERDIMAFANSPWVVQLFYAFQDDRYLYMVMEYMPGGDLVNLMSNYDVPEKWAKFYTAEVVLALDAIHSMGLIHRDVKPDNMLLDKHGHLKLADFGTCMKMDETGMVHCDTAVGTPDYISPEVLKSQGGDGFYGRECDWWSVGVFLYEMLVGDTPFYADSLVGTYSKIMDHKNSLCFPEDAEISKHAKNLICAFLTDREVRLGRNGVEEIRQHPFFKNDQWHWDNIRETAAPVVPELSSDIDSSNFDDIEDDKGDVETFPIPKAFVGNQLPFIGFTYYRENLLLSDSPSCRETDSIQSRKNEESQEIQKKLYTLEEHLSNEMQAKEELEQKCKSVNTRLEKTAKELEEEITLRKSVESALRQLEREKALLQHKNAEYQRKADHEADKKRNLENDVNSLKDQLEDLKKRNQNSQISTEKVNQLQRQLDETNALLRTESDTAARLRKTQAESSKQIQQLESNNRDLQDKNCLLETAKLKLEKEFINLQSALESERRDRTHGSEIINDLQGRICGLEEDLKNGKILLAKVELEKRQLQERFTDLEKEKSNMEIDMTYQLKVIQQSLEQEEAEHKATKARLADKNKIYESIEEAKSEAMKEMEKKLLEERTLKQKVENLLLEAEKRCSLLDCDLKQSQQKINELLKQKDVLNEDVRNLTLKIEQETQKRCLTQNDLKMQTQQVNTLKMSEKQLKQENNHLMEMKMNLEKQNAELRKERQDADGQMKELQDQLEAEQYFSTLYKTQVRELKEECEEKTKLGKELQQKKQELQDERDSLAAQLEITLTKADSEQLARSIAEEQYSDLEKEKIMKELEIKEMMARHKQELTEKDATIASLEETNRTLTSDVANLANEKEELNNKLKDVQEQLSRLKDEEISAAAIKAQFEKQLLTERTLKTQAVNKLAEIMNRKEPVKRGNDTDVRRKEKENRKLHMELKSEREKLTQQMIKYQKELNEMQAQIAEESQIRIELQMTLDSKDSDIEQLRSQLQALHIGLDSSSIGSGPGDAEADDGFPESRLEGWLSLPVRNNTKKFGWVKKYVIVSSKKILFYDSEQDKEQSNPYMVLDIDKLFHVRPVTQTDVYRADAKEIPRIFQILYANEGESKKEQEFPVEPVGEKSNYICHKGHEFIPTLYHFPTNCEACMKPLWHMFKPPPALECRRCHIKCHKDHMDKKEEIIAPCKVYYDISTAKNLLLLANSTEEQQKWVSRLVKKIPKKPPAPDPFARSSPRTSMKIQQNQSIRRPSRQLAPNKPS
Chain of Tyrosine-protein kinase Lyn (Homo sapiens) (P07948 2-512 limits assumed): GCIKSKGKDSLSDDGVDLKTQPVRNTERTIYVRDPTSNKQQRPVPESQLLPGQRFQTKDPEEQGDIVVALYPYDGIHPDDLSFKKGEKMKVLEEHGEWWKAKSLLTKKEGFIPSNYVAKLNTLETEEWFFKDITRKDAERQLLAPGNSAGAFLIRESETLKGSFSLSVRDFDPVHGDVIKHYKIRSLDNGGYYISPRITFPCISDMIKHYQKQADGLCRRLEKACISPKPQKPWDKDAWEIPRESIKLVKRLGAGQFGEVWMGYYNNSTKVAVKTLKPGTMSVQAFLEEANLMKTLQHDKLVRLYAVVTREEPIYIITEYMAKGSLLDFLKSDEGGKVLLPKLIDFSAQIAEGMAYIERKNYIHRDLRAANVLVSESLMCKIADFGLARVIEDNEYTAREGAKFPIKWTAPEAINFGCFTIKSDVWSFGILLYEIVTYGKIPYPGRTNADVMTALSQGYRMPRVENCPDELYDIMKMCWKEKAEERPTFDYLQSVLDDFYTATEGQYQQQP
Chain of Protein kinase C beta type (Homo sapiens) (P05771 2-671 limits assumed): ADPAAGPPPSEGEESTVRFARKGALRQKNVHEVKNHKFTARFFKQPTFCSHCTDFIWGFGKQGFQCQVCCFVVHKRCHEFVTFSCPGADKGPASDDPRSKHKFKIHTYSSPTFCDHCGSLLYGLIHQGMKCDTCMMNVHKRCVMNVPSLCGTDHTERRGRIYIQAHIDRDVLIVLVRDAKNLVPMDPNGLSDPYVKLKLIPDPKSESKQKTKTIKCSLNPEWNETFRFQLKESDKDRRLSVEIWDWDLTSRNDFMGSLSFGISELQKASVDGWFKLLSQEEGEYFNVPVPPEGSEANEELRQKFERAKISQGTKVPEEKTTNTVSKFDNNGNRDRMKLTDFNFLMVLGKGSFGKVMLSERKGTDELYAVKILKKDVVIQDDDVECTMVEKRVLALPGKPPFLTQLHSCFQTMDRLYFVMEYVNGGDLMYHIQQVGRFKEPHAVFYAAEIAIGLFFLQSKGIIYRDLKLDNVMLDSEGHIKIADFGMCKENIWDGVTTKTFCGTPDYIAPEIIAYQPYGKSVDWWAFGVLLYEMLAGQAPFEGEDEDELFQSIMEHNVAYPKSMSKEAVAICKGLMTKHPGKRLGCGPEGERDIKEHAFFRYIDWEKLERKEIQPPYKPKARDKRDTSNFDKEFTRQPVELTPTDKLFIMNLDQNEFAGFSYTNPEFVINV
Chain of Inhibitor of nuclear factor kappa-B kinase subunit beta (Homo sapiens) (O14920 whole entry): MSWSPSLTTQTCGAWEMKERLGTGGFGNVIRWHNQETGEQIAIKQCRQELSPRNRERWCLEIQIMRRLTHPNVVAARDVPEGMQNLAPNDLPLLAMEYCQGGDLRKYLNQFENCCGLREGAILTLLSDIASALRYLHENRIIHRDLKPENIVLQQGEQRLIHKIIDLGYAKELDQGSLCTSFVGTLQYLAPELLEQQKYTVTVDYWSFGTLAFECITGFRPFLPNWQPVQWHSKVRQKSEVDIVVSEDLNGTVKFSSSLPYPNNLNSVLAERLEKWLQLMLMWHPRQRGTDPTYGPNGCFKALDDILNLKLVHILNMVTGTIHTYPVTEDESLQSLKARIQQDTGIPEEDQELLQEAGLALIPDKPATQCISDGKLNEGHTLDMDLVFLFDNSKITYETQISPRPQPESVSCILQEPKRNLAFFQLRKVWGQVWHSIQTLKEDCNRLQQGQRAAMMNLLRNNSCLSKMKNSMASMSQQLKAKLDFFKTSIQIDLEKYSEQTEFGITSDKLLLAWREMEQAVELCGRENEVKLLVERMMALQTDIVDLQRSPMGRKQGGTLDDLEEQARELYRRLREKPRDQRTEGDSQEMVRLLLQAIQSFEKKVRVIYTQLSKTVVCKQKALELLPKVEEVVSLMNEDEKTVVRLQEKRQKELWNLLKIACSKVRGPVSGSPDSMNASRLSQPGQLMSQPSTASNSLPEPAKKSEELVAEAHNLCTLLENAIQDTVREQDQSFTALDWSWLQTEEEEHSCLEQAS
Chain of Casein kinase I isoform delta (Homo sapiens) (P48730 whole entry, looked up, canonical isoform): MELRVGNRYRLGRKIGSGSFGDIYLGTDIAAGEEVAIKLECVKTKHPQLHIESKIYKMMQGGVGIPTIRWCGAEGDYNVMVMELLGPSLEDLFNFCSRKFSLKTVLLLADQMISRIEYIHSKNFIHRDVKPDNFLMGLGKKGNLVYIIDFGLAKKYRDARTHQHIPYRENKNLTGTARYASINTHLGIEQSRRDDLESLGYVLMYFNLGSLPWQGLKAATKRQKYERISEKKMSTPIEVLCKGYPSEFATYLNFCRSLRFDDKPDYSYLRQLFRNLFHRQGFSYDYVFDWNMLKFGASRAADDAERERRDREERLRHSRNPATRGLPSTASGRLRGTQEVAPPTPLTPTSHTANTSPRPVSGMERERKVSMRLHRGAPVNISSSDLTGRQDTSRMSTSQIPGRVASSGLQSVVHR
Chain of Serine/threonine-protein kinase pim-1 (Homo sapiens) (P11309 whole entry, looked up): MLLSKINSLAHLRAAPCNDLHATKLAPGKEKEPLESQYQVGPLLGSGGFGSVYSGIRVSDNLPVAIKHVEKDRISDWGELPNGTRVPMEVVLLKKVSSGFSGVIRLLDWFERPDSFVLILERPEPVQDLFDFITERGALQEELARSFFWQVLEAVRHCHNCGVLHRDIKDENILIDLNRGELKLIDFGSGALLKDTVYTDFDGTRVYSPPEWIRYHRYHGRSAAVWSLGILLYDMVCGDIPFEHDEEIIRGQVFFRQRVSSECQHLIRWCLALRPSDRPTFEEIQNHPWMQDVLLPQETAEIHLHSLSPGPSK

For the compound `O=C(Cc1cccnc1)Nc1cc(Nc2cnccn2)nc(-c2ccnc(N3CCNCC3)c2)c1`, the IC50 was more than 20000 nM in the test with CHO and 352 nM in the test on LAD2 [1].

On to `O=C(Nc1cc(Nc2cnccn2)nc(-c2ccnc(N3CCNCC3)c2)c1)c1ccccc1`, for which the IC50 was more than 20000 nM in the test on CHO and 362 nM in the test with LAD2 [1].

As for `O=C(Nc1cc(Nc2cnccn2)nc(-c2ccnc(N3CCNCC3)c2)c1)c1cncnc1`, the IC50 in the test with CHO was more than 20000 nM; in the test with LAD2 [1], 331 nM.

On to `c1cc(-c2cccc(Nc3cnccn3)n2)cc(N2CCNCC2)c1`, for which the IC50 in the test with CHO is more than 15000 nM.

Take `O=C(Nc1cc(Nc2cnccn2)nc(-c2ccnc(N3CCNCC3)c2)c1)c1cccnc1`: the IC50 with CHO is more than 20000 nM; in the test on LAD2 [1], 122 nM.

Regarding `CNc1cc(Nc2cnccn2)nc(-c2ccnc(N3CCNCC3)c2)c1`, the results for the IC50 in the test on CHO and in the test with LAD2 [1] were more than 20000 nM and 188 nM, respectively.

Take `Nc1cc(Nc2cnccn2)nc(-c2ccnc(N3CCNCC3)c2)c1`: the inhibition is more than 50% in [2]; less than 50% in test [3]; less than 50% in [4]; more than 50% in test [5]; less than 50% in test [6]; more than 50% in test [7]. Besides, the inhibition in test [8], in test [9], in [10], in test [11], in test [12] and in test [13] was less than 50% in each case. Further, the inhibition in test [14] is more than 50%; in test [15], less than 50%; in test [16] it was less than 50%; in test [17] it was less than 50%; in test [18] it was less than 50%; in [19], less than 50%. In addition, the inhibition was less than 50% in [20]; less than 50% in [21]; more than 50% in [22]; more than 50% in test [23]; less than 50% in [24]; less than 50% in test [25]. For the same compound, the inhibition in test [26] is less than 50%; in [27] it was less than 50%; in test [28], more than 50%; in test [29], more than 50%; in test [30], less than 50%; in [31] it was less than 50%. The inhibition in test [32] is less than 50%; in [33], less than 50%; in [34], less than 50%; in [35] it was less than 50%; in test [36], more than 50%; in test [37], more than 50%. The inhibition in test [38] is less than 50%; in test [39], more than 50%; in [40], less than 50%; in test [41] it was less than 50%. In addition, the IC50 in the test on CHO was more than 20000 nM; in the test with LAD2 [1] it was 118 nM.

Turning to `CC(=O)N1CCC(C(=O)Nc2cc(Nc3cnccn3)nc(-c3ccnc(N4CCNCC4)c3)c2)CC1`, the IC50 with CHO was more than 20000 nM; in the test on LAD2 [1], 1000 nM.

Regarding `FC(F)(F)c1ccnc(Nc2cccc(-c3ccnc(N4CCNCC4)c3)n2)c1`, in the test with CHO, it took 1000 nM to reach half-maximal inhibition (IC50). That is a single-digit micromolar value.

In the test on CHO, `Cc1ccnc(Nc2cccc(-c3ccnc(N4CCNCC4)c3)n2)c1` gave an IC50 of 1000 nM.

In the case of `O=C(O)c1ccc(C(=O)Nc2cc(Nc3cnccn3)nc(-c3ccnc(N4CCNCC4)c3)c2)cc1`, the figures for the IC50 with CHO and in the test with LAD2 [1] were more than 20000 nM and 140 nM, respectively.

On to `O=C(Nc1cc(Nc2cnccn2)nc(-c2ccnc(N3CCNCC3)c2)c1)c1ccc(C(=O)O)nc1`, for which the results for the IC50 in the test with CHO and in the test with LAD2 [1] were more than 20000 nM and 204 nM, respectively.

For `Oc1ccc(CNc2cc(Nc3cnccn3)nc(-c3ccnc(N4CCNCC4)c3)c2)cc1`, the concentration for half-maximal inhibition (IC50) in the test on CHO is more than 20000 nM; with LAD2 [1], 585 nM.

`c1cc(Nc2cnccn2)nc(-c2ccnc(N3CCNCC3)c2)c1` came in with an IC50 with CHO of more than 15000 nM.

Turning to `Cc1cc(C(=O)Nc2cc(Nc3cnccn3)nc(-c3ccnc(N4CCNCC4)c3)c2)n(C)n1`, the IC50 in the test with CHO was more than 20000 nM; with LAD2 [1], 169 nM.

In the test on CHO, `FC(F)(F)c1ccnc(Nc2cccc(-c3cccc(N4CCNCC4)c3)n2)c1` returned a half-inhibitory concentration (IC50) of 1000 nM.

`O=C(Nc1cc(Nc2cnccn2)nc(-c2ccnc(N3CCNCC3)c2)c1)C1CCNCC1` returned an IC50 in the test on CHO of more than 20000 nM. Besides, in the test with LAD2 [42], the inhibition at 1 µM was 14%.

Usually IC50 stands for the concentration at which inhibition is half-maximal. Low readings indicate greater potency in that assay, high ones weaker potency in that assay. The inhibition is the relative decrease from the control value, in per cent.

(Values after ChEMBL document CHEMBL2069193 (Bioorg Med Chem Lett, 2012).)
